# Data reported in ChEMBL document CHEMBL1145351, “Squalene-derived flexible linkers for bioactive peptides” (Bioorg Med Chem Lett, 2007).
# Activity calls are given as the source filed them. No cut-off for these calls is given here.
# What was measured:
# [1] = biological target: T1, Melanocortin receptor 4 (Homo sapiens, UniProt P32245); experiment: Displacement of Eu-NDP-alpha-MSH from human melanocortin 4 receptor expressed in HEK293 cells; assay type: cell-based
# Summary of the method: (§1)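 HEK293 cells overexpressing hMC4R, plated at 12,000 cells/well and grown 3 days. Incubated 40 min at 37 °C, washed 4 times in Tris-HCl/BSA/NaCl, then enhancement solution added for 30 min at 37 °C before time-resolved Eu read-out. IC50 averaged over n independent experiments, each in quadruplicate.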
# [2] = biological target: T1, Melanocortin receptor 4; experiment: Displacement of Eu-NDP-alpha-MSH from human melanocortin 4 receptor expressed in HEK293 cells at 1 pM to 10 uM; assay type: cell-based; summary of the method: as §1
# T1 sequence (P32245 whole entry): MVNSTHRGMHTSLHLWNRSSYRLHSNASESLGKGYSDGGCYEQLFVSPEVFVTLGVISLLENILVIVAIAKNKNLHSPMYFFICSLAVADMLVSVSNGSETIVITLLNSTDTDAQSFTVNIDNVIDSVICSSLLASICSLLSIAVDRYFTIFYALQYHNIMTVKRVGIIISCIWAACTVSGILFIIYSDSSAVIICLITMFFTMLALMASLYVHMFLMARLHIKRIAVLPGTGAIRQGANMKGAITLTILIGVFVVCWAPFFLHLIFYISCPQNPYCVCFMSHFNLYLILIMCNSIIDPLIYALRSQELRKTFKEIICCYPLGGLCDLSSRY
SMILES,IC50 [1] [nM],Activity [2]
"CC(C)C(O)CCC(C)C(O)CCC(C)C(CCC(O)C(C)CCC(O)C(C)CCC(OCCCCCCn1cc(CCCC(=O)N[C@@H](Cc2cnc[nH]2)C(=O)N[C@@H](Cc2ccccc2)C(=O)N[C@@H](CCCNC(=N)N)C(=O)N[C@@H](Cc2c[nH]c3ccccc23)C(N)=O)nn1)C(C)C)OCCCCCCn1cc(CCCC(=O)N[C@@H](Cc2cnc[nH]2)C(=O)N[C@@H](Cc2ccccc2)C(=O)NC(CCCNC(=N)N)C(=O)N[C@@H](Cc2c[nH]c3ccccc23)C(N)=O)nn1 (single isomer, unassigned)",400,
N=C(N)NCCC[C@H](NC(=O)C(Cc1ccccc1)NC(=O)[C@@H](N)Cc1cnc[nH]1)C(=O)N[C@@H](Cc1c[nH]c2ccccc12)C(=O)O (stereo in doubt),1100,
C#CCCCC(=O)N[C@@H](CO)C(N)=O,,inactive
C#CCCCC(=O)N[C@@H](Cc1cnc[nH]1)C(=O)N[C@H](Cc1ccccc1)C(=O)N[C@@H](CCCNC(=N)N)C(=O)N[C@@H](Cc1c[nH]c2ccccc12)C(N)=O,900,

# Results, then the compound that gave them:
IC50 [1] [nM],Activity [2],SMILES
,inactive,CC(C)C(O)CCC(C)C(O)CCC(C)C(O)CCC(OCCCCCCn1cc(CCCC(=O)N[C@@H](CO)C(N)=O)nn1)C(C)CCC(O)C(C)CCC(O)C(C)C (some centres not stated)
,inactive,CC(C)C(O)CCC(C)C(O)CCC(C)C(CCC(O)C(C)CCC(O)C(C)CCC(OCCCCCCn1cc(CCCC(=O)N[C@@H](CO)C(N)=O)nn1)C(C)C)OCCCCCCn1cc(CCCC(=O)N[C@@H](CO)C(N)=O)nn1 (some centres not stated)
3300,,CC(C)C(O)CCC(C)C(O)CCC(C)C(O)CCC(OCCCCCCn1cc(CCCC(=O)N[C@@H](Cc2cnc[nH]2)C(=O)N[C@H](Cc2ccccc2)C(=O)N[C@@H](CCCN=C(N)N)C(=O)N[C@@H](Cc2c[nH]c3ccccc23)C(N)=O)nn1)C(C)CCC(O)C(C)CCC(O)C(C)C (some centres not stated)
